Here are results for 1 compound from ChEMBL document CHEMBL2034857, “Discovery of the macrocycle (9E)-15-(2-(pyrrolidin-1-yl)ethoxy)-7,12,25-trioxa-19,21,24-triaza-tetracyclo[18.3.1.1(2,5).1(14,18)]hexacosa-1(24),2,4,9,14(26),15,17,20,22-nonaene (SB1578), a potent inhibitor of janus kinase 2/fms-like tyrosine kinase-3 (JAK2/FLT3) for the treatment of rheumatoid …” (J Med Chem, 2012).

Where only a bound is given, the exact number is not on record here.

Data set [1] in a line: Oral bioavailability in rhesus monkey at 20 mg/kg. To be noted: in vivo. In kind it is ADME, organism-based, Macaca mulatta. The essentials: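 Single oral gavage at 50 (mouse, rat), 5 (dog) or 20 (monkey) mg/kg; rodents and monkeys received suspensions in 0.5% methylcellulose/0.1% Tween 80, dogs gelatin capsules. Serial blood taken 0–24 h into K3EDTA, plasma stored at −70 °C. Parameters estimated by noncompartmental analysis, n = 3 per species (mouse values from mean concentration–time data, 3 mice per time point).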

The target of data set [2] is Tyrosine-protein kinase JAK2 (Homo sapiens, UniProt O60674). In words: Inhibition of recombinant JAK2 using poly(Glu,Ala,Tyr) as substrate after 2 hrs by luminometric assay.
Sequence of Tyrosine-protein kinase JAK2 (O60674 whole entry): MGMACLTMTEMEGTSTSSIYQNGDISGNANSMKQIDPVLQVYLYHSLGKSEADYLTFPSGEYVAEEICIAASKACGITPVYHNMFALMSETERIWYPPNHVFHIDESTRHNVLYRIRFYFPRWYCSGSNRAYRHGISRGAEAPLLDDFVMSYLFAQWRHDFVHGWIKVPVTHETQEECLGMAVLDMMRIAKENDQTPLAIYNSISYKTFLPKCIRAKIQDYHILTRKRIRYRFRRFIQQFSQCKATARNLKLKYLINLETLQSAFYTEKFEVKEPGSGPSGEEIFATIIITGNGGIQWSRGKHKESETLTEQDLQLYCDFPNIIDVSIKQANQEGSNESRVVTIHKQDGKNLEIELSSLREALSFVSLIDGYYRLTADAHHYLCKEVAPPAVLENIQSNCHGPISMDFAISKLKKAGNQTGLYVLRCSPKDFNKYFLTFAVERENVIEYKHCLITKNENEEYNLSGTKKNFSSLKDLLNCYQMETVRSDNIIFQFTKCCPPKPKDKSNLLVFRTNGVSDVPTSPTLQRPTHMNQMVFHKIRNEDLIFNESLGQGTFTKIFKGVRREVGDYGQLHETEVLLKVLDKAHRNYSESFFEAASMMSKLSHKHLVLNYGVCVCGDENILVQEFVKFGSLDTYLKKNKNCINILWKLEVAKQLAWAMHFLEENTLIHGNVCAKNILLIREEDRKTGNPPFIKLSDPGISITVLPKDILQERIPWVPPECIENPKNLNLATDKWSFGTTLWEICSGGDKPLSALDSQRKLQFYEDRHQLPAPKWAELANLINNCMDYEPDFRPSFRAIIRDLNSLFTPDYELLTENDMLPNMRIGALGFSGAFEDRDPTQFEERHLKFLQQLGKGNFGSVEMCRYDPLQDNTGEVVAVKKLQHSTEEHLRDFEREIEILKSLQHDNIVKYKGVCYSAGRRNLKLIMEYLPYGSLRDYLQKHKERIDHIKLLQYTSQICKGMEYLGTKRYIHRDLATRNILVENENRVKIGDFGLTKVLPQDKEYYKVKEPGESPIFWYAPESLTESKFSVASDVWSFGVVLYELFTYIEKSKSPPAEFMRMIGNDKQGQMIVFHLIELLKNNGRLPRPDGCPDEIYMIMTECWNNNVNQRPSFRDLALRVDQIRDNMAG
Data set [3] has as its target T1, Receptor-type tyrosine-protein kinase FLT3 (Homo sapiens, UniProt P36888).
T1 sequence (P36888 whole entry): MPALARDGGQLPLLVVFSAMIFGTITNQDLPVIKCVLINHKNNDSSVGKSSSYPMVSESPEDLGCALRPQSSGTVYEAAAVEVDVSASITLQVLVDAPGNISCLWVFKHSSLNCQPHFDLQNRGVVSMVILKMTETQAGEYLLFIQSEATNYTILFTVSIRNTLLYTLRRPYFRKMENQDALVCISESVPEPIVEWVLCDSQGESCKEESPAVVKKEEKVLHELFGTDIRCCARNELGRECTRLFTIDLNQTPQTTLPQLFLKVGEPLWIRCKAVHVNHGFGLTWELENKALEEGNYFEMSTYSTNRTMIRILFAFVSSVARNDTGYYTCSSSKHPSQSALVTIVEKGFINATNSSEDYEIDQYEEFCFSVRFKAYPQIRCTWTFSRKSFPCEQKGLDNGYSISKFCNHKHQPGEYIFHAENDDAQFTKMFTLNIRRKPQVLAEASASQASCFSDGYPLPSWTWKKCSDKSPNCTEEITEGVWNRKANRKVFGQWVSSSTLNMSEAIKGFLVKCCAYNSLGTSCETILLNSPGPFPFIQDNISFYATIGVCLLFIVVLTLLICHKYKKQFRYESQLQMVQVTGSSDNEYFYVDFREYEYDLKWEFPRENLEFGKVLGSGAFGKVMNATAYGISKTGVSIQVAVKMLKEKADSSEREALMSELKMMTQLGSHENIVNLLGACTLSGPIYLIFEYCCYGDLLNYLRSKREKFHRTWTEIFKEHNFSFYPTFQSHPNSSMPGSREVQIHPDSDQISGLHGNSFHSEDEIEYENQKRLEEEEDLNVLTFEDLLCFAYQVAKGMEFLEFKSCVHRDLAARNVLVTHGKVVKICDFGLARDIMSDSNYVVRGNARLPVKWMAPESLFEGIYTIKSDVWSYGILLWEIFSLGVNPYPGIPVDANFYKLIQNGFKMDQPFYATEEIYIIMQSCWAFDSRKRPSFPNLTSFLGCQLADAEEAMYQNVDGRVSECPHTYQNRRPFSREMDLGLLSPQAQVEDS
Nature of the data set: Inhibition of recombinant FLT3 using poly(Glu,Tyr) as substrate after 2 hrs by luminometric assay.

Data set [4] addresses T2, Cytochrome P450 3A4 (Homo sapiens, UniProt P08684). In words: Inhibition of CYP3A4 in human liver microsomes using testosterone as substrate by LC-MS/MS analysis. It is filed as ADME, Microsome.
In a further data set the target is hERG (Homo sapiens, UniProt Q12809). In words: Displacement of dofetilide from human ERG at 10 uM. Particulars: probe dofetilide.
Sequence of hERG (Q12809 whole entry): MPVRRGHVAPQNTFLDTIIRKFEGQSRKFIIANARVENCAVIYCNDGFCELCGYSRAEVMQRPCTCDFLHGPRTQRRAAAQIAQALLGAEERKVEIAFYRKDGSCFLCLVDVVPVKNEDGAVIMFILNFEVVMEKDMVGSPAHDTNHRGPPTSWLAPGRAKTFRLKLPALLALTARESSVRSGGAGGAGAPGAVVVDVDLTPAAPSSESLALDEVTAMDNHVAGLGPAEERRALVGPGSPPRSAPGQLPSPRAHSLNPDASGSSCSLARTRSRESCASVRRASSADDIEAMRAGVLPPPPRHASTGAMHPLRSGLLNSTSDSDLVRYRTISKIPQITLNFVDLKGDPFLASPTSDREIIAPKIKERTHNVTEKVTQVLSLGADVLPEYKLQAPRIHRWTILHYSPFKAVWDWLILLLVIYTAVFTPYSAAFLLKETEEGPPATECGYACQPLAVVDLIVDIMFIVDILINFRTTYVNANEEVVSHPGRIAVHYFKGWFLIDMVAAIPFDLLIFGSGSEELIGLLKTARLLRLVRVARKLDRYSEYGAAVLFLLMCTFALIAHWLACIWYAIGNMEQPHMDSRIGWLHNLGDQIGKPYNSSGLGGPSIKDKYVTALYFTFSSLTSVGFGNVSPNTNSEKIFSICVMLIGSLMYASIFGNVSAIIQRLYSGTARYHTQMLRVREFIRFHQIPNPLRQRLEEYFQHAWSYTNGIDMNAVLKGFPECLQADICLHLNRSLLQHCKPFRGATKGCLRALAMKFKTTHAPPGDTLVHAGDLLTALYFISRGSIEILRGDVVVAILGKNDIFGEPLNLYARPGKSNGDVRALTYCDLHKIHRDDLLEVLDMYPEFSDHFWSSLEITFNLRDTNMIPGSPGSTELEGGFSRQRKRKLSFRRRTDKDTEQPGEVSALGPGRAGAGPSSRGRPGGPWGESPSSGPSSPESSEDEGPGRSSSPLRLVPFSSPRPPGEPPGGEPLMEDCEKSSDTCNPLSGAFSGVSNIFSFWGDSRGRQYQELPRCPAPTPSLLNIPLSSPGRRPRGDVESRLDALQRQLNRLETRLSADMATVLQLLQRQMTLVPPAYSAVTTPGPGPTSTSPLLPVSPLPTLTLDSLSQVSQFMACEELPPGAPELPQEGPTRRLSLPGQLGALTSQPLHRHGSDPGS
Data set [5] can be described thus: Efflux ratio of apparent permeability across human Caco2 cells at 10 uM after 120 mins by LC-MS/MS analysis. It is filed as ADME, cell-based. Particulars: Caco-2. The essentials:
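Caco-2 monolayers (passage 40–60) seeded at 1 × 10⁵ cells/cm², used on day 20; HBSS pH 7.4 with 25 mM HEPES and 4.45 mM glucose, 37 °C, 5% CO₂; 10 μM final (1% DMSO) dosed apical or basolateral, 120 min; both compartments quantified by LC-MS/MS; duplicate; reference compounds as controls; monolayer integrity by lucifer yellow permeation.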
In general terms: Caco-2 monolayers are a common model of the intestinal barrier.

A short description of data set [6]: Half life in rat liver microsomes at 5 uM. In kind it is ADME, Microsome. In outline: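 Compound at 5 μM with human, mouse or dog microsomes at 0.87 mg/mL, or rat and monkey microsomes at 1 mg/mL, in 50 mM potassium phosphate pH 7.4 with NADPH regenerating system at 37 °C.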
In the next data set the target is T3, Cytochrome P450 1A2 (Homo sapiens, UniProt P05177).
T3 sequence (P05177 whole entry): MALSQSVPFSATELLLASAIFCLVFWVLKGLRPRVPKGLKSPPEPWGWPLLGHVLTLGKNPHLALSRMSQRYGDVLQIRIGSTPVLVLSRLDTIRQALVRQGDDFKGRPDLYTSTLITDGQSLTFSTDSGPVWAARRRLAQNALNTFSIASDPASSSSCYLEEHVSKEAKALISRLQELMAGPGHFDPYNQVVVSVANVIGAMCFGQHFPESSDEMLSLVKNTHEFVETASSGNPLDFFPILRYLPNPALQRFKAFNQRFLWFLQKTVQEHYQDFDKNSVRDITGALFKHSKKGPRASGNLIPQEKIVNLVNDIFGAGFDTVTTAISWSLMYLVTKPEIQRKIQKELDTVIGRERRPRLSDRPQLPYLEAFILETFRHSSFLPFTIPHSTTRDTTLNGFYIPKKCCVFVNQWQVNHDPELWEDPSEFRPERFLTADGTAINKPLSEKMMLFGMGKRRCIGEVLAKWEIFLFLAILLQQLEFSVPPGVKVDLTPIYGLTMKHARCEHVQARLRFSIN
Nature of the data set: Inhibition of CYP1A2 in human liver microsomes using phenacetin as substrate by LC-MS/MS analysis. In kind it is ADME, Microsome. Background: Liver microsomes are vesicles of endoplasmic reticulum, rich in cytochrome P450 enzymes.

The target of data set [7] is T2, Cytochrome P450 3A4. Nature of the data set: Inhibition of CYP3A4 in human liver microsomes using testosterone as substrate by fluorescence detection assay. In kind it is ADME, Microsome. The essentials: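 Human liver microsomes at 0.25 mg/mL for CYP3A4, incubated with test compound at 0.001, 0.01, 0.1, 1.0, 5, 10 and 25 μM. IC50 is the concentration giving 50% inhibition, calculated from the decrease in metabolite formation relative to vehicle control.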

Data set [8] in a line: Plasma protein binding in monkey at 1000 ng/mL by equilibrium dialysis. Particulars: rhesus monkey, read-out: PPB (converted). It is filed as ADME, cell-free, Macaca mulatta. The essentials:
(§1)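 Equilibrium dialysis of plasma (mouse, rat, dog, monkey, human) spiked to 1000 ng/mL final against PBS, 4 h at 37 °C; buffer side extracted with MTBE in triplicate and analyzed by LC-MS/MS.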

Data set [9] is described as follows: Plasma protein binding in mouse at 1000 ng/mL by equilibrium dialysis. It is filed as ADME, cell-free. To be noted: read-out: PPB (converted). In outline: as §1
Data set [10] in a line: Plasma protein binding in rat at 1000 ng/mL by equilibrium dialysis. To be noted: read-out: PPB (converted). It is filed as ADME, cell-free. In outline: as §1
A general note: In equilibrium dialysis free small molecules cross a membrane that holds back macromolecules.

Data set [11] has as its target Cyclin-dependent kinase 9 (Homo sapiens, UniProt P50750). In words: Inhibition of CDK9.
Data set [12] deals with Macrophage colony-stimulating factor 1 receptor (Homo sapiens, UniProt P07333). In words: Inhibition of c-fms.
Sequence of Macrophage colony-stimulating factor 1 receptor (P07333 whole entry): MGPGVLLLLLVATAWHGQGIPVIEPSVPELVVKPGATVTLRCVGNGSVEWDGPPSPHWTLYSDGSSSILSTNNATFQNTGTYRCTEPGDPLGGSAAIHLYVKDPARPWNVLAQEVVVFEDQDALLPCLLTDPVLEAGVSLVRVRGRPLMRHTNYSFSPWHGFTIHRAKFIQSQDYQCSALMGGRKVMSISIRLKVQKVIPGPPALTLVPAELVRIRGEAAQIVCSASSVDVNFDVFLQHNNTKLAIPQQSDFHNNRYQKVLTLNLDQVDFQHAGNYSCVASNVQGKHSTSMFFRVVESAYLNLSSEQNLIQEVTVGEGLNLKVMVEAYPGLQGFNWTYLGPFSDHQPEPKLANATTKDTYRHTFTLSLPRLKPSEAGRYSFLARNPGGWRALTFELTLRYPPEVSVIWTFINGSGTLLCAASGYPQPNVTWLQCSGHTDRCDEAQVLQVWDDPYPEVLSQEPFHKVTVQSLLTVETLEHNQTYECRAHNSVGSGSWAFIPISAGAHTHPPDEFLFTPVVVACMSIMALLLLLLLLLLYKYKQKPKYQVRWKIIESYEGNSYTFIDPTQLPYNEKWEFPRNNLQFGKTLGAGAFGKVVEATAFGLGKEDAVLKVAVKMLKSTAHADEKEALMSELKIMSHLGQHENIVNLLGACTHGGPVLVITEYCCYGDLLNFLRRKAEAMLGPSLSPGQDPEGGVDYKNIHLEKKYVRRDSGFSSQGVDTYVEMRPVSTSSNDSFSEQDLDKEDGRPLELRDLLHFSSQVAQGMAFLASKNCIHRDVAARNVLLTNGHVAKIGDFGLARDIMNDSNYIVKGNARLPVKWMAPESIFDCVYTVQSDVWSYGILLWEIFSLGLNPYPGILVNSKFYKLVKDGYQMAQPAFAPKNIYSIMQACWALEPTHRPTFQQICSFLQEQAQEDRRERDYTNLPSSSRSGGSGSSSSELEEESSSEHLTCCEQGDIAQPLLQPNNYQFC
The nature of data set [13]: Terminal half life in BALB/c nude mouse at 50 mg/kg, po. The arrangement: dose 50 mg/kg, route oral. To be noted: in vivo, read-out: beta t1/2 (converted). In kind it is ADME, organism-based. In outline:
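Single oral dose by gavage as suspension in 0.5% methylcellulose/0.1% Tween 80 (mouse, rat, monkey) or in gelatin capsules (dog). Serial blood samples taken from 0 to 24 h into K3EDTA tubes; plasma stored at −70 °C until analysis. Parameters derived by noncompartmental methods. Rat, dog and monkey n = 3; mouse values estimated from mean concentration-time data, n = 3 mice per time point.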

T2 sequence (P08684 whole entry): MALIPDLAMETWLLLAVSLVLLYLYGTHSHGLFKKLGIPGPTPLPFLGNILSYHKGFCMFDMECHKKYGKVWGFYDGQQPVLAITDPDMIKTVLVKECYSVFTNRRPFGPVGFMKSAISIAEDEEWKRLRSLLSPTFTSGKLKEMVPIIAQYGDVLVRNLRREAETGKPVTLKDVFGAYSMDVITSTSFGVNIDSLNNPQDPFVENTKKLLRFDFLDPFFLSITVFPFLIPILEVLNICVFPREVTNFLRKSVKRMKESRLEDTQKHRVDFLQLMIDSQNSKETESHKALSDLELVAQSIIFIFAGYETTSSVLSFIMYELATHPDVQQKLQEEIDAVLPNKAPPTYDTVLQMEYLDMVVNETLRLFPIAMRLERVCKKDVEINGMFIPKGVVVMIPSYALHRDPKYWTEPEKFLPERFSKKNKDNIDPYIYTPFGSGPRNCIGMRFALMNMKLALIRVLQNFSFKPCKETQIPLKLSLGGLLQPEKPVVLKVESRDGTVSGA
Sequence of Cyclin-dependent kinase 9 (P50750 whole entry): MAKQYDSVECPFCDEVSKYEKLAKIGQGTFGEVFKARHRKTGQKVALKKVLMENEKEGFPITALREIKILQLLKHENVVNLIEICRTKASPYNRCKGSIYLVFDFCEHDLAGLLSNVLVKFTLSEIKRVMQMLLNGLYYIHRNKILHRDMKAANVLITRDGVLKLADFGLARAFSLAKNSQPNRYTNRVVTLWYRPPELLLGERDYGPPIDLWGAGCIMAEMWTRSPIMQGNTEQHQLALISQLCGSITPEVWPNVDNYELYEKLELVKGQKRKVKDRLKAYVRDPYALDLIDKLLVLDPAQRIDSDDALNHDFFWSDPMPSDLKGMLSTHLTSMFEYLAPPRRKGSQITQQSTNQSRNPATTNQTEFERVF

The bioavailability is the share of a dose that reaches the circulation, judged against a reference dose that is usually intravenous. A word on the IC50: it is the concentration at which inhibition is half-maximal. The term inhibition denotes the share of the control response that was lost under treatment. The term efflux ratio denotes the permeability from basolateral to apical divided by that in the opposite direction, in the common usage. In the case of `C1=C2COC/C=C/COCc3cc(ccc3OCCN3CCCC3)Nc3nccc(n3)C(=C1)O2` (mixture of isomers) [CT-1578], in data set [1], the bioavailability worked out at 32%. Besides, the IC50 in [2] is 46 nM; in [3], 60 nM; against Cytochrome P450 3A4 [4] it was above 10000 nM; on Cytochrome P450 1A2 it was above 10000 nM; at Cytochrome P450 3A4 [7] it was above 10000 nM; in data set [11], 36 nM. This compound also came in with a concentration for half-maximal inhibition (IC50) in data set [12] of 69 nM. At hERG, this compound had an inhibition at 10 µM of 14%. In [5], the efflux ratio at 2 h, 10 µM amounted to 1.1. This compound yielded a half-life at 5 µM in [6] above 60 min. Also, the fraction unbound at 1000 ng/mL in data set [8] was 0.013; in data set [9], 0.127; in data set [10] it was 0.127. The half-life in [13] is 48 min.
